Test results published in ChEMBL document CHEMBL1151790, “Novel angular furoquinolinones bearing flexible chain as antitumor agent: design, synthesis, cytotoxic evaluation, and DNA-binding studies” (Bioorg Med Chem, 2008).
Activity calls are given as the source filed them. The rule behind the calls is not given here.

What was measured:
A549 = test: Cytotoxicity against human A549 cells by SRB assay; assay type: functional, cell-based
In short: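 Cells run without irradiation; cytotoxicity read by sulforhodamine B dye staining, reported as IC50.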

P388 = test: Cytotoxicity against mouse P388 cells by MTT assay; assay type: functional, cell-based
In short: (§1)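 Cells run without irradiation; cytotoxicity read by microculture tetrazolium–formazan (MTT) method, reported as IC50.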

DNA [1] = test: Binding affinity to calf thymus DNA by fluorescence quenching technique; assay type: nucleic-acid assay; conditions: Bos taurus
In short: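 Calf-thymus DNA held at 50 µM with compound at […] in Tris–HCl (30 mM, pH 7.5); matching compound-only samples served as controls. Solutions […] 1 day at 25 °C in the dark, then fluorescence wavelength and intensity area measured.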

K562 = test: Cytotoxicity against human K562 cells by MTT assay; assay type: functional, cell-based; in short: as §1
[2] = Cytotoxicity against human QGY cells by MTT assay; assay type: functional, cell-based; in short: as §1
HeLa = test: Cytotoxicity against human HeLa cells by MTT assay; assay type: functional, cell-based; in short: as §1
Escherichia coli [3] = test: Induction of DNA cleavage activity in Escherichia coli pBR322 DNA by gel electrophoresis
In short: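 Plasmid pBR322 DNA (25 ng/µL) incubated with compound at several concentrations in Tris–HCl (20 mM, pH 7.5), 25 °C, 12 h, no irradiation. Products resolved on 1% agarose with ethidium bromide staining; supercoiled (I), nicked (II), linear (III) forms scored; triplicate.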

Escherichia coli [4] = test: Induction of DNA photocleavage activity in Escherichia coli pBR322 DNA assessed as form 2 […] in presence of irradiation by gel electrophoresis
In short: (§2)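 pBR322 DNA (25 ng/µL) with compound at several concentrations in Tris–HCl (20 mM, pH 7.5), irradiated 2 h. Analysed on 1% agarose gel with ethidium bromide; supercoiled form I, nicked form II, linear form III; triplicate runs.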

Escherichia coli [5] = test: Induction of DNA photocleavage activity in Escherichia coli pBR322 DNA assessed as form 3 linear in presence of irradiation by gel electrophoresis; in short: as §2
DNA [6] = test: Binding affinity to calf thymus DNA by circular dichroism spectra; assay type: nucleic-acid assay; conditions: Bos taurus
In short: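 CD spectra recorded on 10 µM compound with 100 µM calf-thymus DNA in Tris–HCl buffer (pH 7.0), 1-cm quartz cell, 200–600 nm; buffer-alone spectrum subtracted. DNA checked protein-free by A260/A280 1.8–1.9 and quantified from 260 nm absorbance.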

Structure (SMILES)	IC50 (A549) [µM]	IC50 (P388) [µM]	Kb (DNA [1]) [×10⁵ /M]	IC50 (K562) [µM]	IC50 [2] [µM]	IC50 (HeLa) [µM]	Activity (Escherichia coli [3])	Activity (Escherichia coli [4])	Activity (Escherichia coli [5])	Activity (DNA [6])
CCn1c(=O)cc(C)c2ccc3oc(C)c(C)c3c21	> 100	> 100	2.79	> 100	> 100	> 100				
Cc1oc2ccc3c(C)cc(=O)[nH]c3c2c1C	99.3	> 100	2.57	> 100	98.9	89.2	inactive	Active	Active	
Cc1oc2ccc3c(C)cc(=O)n(CC(=O)NCCN(C)C)c3c2c1C	20.4	14.5	1.58			20.7	inactive	Active	Active	
Cc1oc2ccc3c(C)cc(=O)n(CCCN(C)C)c3c2c1C	29.6	45.3	2.53	71.1	74.9	35	inactive			
Cc1oc2ccc3c(C)cc(=O)n(Cc4ccccc4)c3c2c1C	> 100	> 100	3.15	> 100	> 100	> 100				
Cc1oc2ccc3c(C)cc(=O)n(CC(=O)O)c3c2c1C			2.69			> 100				
Cc1oc2ccc3c(C)cc(=O)n(CC[N+](C)(C)C)c3c2c1C			3.18			49.5				
CCOC(=O)Cn1c(=O)cc(C)c2ccc3oc(C)c(C)c3c21	> 100	> 100	2.54	> 100	> 100	> 100				
Cc1oc2ccc3c(C)cc(=O)n(CCN(C)C)c3c2c1C	30.4	51.5	2.66	55.7	72.7	39.1	inactive	Active	Active	Active
Cc1oc2ccc3c(C)cc(=O)n(CC#N)c3c2c1C	> 100	> 100	2.06	> 100	> 100	> 100				
